A selection: hits, their analogues and other compounds. The true share with any hit is near 2%.
PLC-beta3 inh = PLC-beta3 (human) inhibition, primary screen; Purified PLC-beta3, fluorogenic substrate, fluorescence; Q01970; AID 720704; hit rate 0.18% among 370,000; inhibition, % at 12.2 µM; in the data active means inhibition above about 11%;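 further: 0% = median of compound wells on plate and 100% = full blocker control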
VIM-2 inhibitor = inhibitors of Pseudomonas aeruginosa VIM-2 metallo-beta-lactamase | purified VIM-2, nitrocefin hydrolysis, epi-absorbance fluorescence | inhibition, % at 5.6 µM | hit rate 0.89% among 290,000 | AID 1527;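 active means inhibition above the mean of all tested compounds plus 3 SD, cutoff set per screening run, cut at about 7.5% in these data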;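 further: red hydrolysis product quenches plate fluorescence so inhibitors raise well fluorescence; 0% = enzyme with DMSO and 100% = DMSO without enzyme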
PvdQ acylase = blocks Pseudomonas aeruginosa PvdQ acylase activity; purified PvdQ acylase, fluorescence plate reader; inhibition, % at 10 µM; hit rate 0.063% among 340,000; in the data active means inhibition above about 30%, passing the limit was not always enough;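 further: 0% = vehicle neutral wells and 100% = reference inhibitor wells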
IMP-1 inhibitor = blocks Pseudomonas aeruginosa IMP-1 metallo-beta-lactamase; purified IMP-1, nitrocefin hydrolysis, epi-absorbance fluorescence; inhibition, % at 5.6 µM; hit rate 0.45% among 290,000; AID 1556;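 active means inhibition above the mean plus 3 SD of all compounds in the same screening run, cut at about 4.5% in these data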;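 further: 0% = IMP-1 with DMSO and 100% = DMSO wells lacking enzyme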
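Assay system: purified recombinant IMP-1 beta-lactamase. Input: IMP-1 0.2 nM before substrate addition. Buffer or medium: Zinc- and detergent-supplemented HEPES buffer, pH 7.1. Schedule: 25 °C, 15 min preincubation, 25 min reaction. Signal: Epi-absorbance fluorescence, 480 nm excitation, 530 nm emission. Evaluation: percent inhibition from optical density relative to buffer-blank wells.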
PLCg1 inh = blocks human PLC-gamma1 enzyme activity. hit rate 0.84% among 370,000. purified PLC-gamma1, fluorogenic substrate, fluorescence. P19174. inhibition, % at 12.2 µM
PLCgamma1 ctr = PLC-gamma1 inhibition, counter-screen for PLC-beta3 hits; shares compounds with PLCg1 inh; purified PLC-gamma1, fluorogenic substrate, fluorescence; AID 743258; inhibition, % at 12.3 µM; hit rate 3.1% among 3,300
PLCb3 confirm = human PLC-beta3 inhibition, confirmation; shares compounds with PLCg1 inh; purified PLC-beta3, fluorogenic substrate fluorescence; inhibition, % at 12.3 µM; hit rate 1% among 3,300; AID 743261; in the data active means inhibition above about 11%
* = called active by the depositor. Unless noted, no stated cut-off is given here; in the data, active means inhibition above about 9.5%; inactive means the rest.

Screening Cc1ccc(S(=O)(=O)N(C)CCCC(=O)N2CCN(C=O)CC2)cc1 returned PLC-beta3 inh 11*, VIM-2 inhibitor 2, PvdQ acylase -1, IMP-1 inhibitor -3, PLCg1 inh 10*, PLCgamma1 ctr -1 and PLCb3 confirm 6.
`Cc1ccc([C@H]2N[C@]3(CCCN(Cc4ccco4)C3=O)[C@H]3C(=O)N(Cc4ccccc4)C(=O)[C@@H]23)cc1` gave PLC-beta3 inh 3, PLCg1 inh 12*, PLCgamma1 ctr 0 and PLCb3 confirm -4.
For CCOC(=O)c1ccc(NC(=O)c2nc[nH]c2C(=O)NC2CCN(C(=O)OC(C)(C)C)CC2)cc1 the results were PLC-beta3 inh 6, PvdQ acylase 3, PLCg1 inh 11*, PLCgamma1 ctr -8 and PLCb3 confirm -4.
For O=C(CCCN1C(=O)c2ccccc2C1=O)Nc1nccs1 the results were PLC-beta3 inh 2, VIM-2 inhibitor -1, PvdQ acylase -15, IMP-1 inhibitor 2, PLCg1 inh 14*, PLCgamma1 ctr -3 and PLCb3 confirm 1.
For CC1(C)N([O-])C(c2ccccc2)=C[N+](=O)C1(C)C the results were PLC-beta3 inh 9, VIM-2 inhibitor -4, PvdQ acylase 7, IMP-1 inhibitor -3, PLCg1 inh 10*, PLCgamma1 ctr -5 and PLCb3 confirm 0.
For O=C(NC(C(=O)c1ccccc1)n1cnccc1=O)c1ccccc1 (stereo unspecified) the results were PLC-beta3 inh 3, VIM-2 inhibitor -2, PvdQ acylase 0, IMP-1 inhibitor -3, PLCg1 inh 11*, PLCgamma1 ctr -2 and PLCb3 confirm 3.
`CCOC(=O)[C@@]12CCCC3=C1N(CCC3)C(=O)[C@H]2CC(=O)NCCC(C)C` gave PLC-beta3 inh -1 and PLCg1 inh 1.
Screening CCN(CC)S(=O)(=O)c1cccc(C(=O)N/N=C2\CCCC(=O)C2)c1 returned PLC-beta3 inh -448, VIM-2 inhibitor 4, PvdQ acylase 4, IMP-1 inhibitor 5.8* and PLCg1 inh -322.
`CCCC(=O)OC12CCCN(C1)/C(=C/c1ccc(Cl)cc1)C2` (stereo unspecified) gave PLC-beta3 inh -1 and PLCg1 inh -1.
Cc1sc2cc3c(c(C(=O)c4ccccc4)[n+]2c1C)-c1cccc2cccc-3c12 was read as PLC-beta3 inh -91, VIM-2 inhibitor 6, IMP-1 inhibitor -1 and PLCg1 inh -70.
`CCOC(=O)[C@@]12CN(C(=O)OC(C)(C)C)CC=C1N(Cc1ccc(OC)cc1)C(=O)[C@H]2CC(=O)N1CCSCC1` gave PLC-beta3 inh 1 and PLCg1 inh 0.
For O=C1NC(=S)S/C1=C\C=C\c1ccc([N+](=O)[O-])o1 the results were PLC-beta3 inh 1, VIM-2 inhibitor 3, PvdQ acylase 1, IMP-1 inhibitor -1, PLCg1 inh 60*, PLCgamma1 ctr 32* and PLCb3 confirm -8.
For O=C(NCC(=O)N(c1ccccc1)C(C(=O)NC1CCCC1)c1cccnc1)c1ccco1 (stereo unspecified) the results were PLC-beta3 inh 8, VIM-2 inhibitor 2, PvdQ acylase -9, IMP-1 inhibitor -1, PLCg1 inh 10*, PLCgamma1 ctr -6 and PLCb3 confirm -7.
CC1=NN(c2ccccc2)C(=O)C1 was read as PLC-beta3 inh 10, VIM-2 inhibitor -1, PvdQ acylase -9, IMP-1 inhibitor -1, PLCg1 inh 24*, PLCgamma1 ctr 7 and PLCb3 confirm 8.
CCC(C)NC(=O)C1CCN(S(=O)(=O)c2ccc3[nH]c(=O)oc3c2)CC1 (stereo unspecified) was read as PLC-beta3 inh 3 and PLCg1 inh 0.
`COc1cc(NC(=O)C2CCCN(S(=O)(=O)c3ccc(C)c(C)c3)C2)cc(OC)c1` (stereo unspecified) gave PLC-beta3 inh 3 and PLCg1 inh 1.
`C[C@H](O)[C@@H]1CN2CCc3c([nH]c4c(-c5ccc6c(c5)OCO6)cccc34)[C@@H]2C[C@@H]1N(C)C(=O)c1ccccc1F` gave PLC-beta3 inh -13 and PLCg1 inh -10.
Screening CCOc1ccc(NC(=O)CN(C)C(=O)CCc2ccccc2Cl)cc1OCC returned PLC-beta3 inh -2, VIM-2 inhibitor -1, PvdQ acylase -10, IMP-1 inhibitor -1 and PLCg1 inh 6.
Screening COc1ccc(N2CCN(C(=O)CCCn3c(=O)[nH]c4cc(Cl)ccc4c3=O)CC2)cc1 returned PLC-beta3 inh 7, VIM-2 inhibitor -3, PvdQ acylase -13, IMP-1 inhibitor -4, PLCg1 inh 11*, PLCgamma1 ctr -12 and PLCb3 confirm -8.
Screening CCN1CCN(CCc2nc3cc([N+](=O)[O-])ccc3n2C)CC1 returned PLC-beta3 inh -3, VIM-2 inhibitor 1, PvdQ acylase -11, IMP-1 inhibitor -1, PLCg1 inh 12*, PLCgamma1 ctr -1 and PLCb3 confirm 2.
Screening CCOc1ccc(Oc2c(Cl)cnn(Cc3cccc4ccccc34)c2=O)cc1 returned PLC-beta3 inh -1 and PLCg1 inh 0.
Screening NC(Cc1ccc(C(F)(F)F)cc1)c1csc(Nc2cc(Oc3ccccc3)ncn2)n1 (stereo unspecified) returned PLC-beta3 inh -12, PLCg1 inh 9.7*, PLCgamma1 ctr -4 and PLCb3 confirm -2.
For COC(=O)c1c(NC(=O)C(=O)N2CCOCC2)sc2c1CCCC2 the results were PLC-beta3 inh -15, VIM-2 inhibitor 6, PvdQ acylase -8, IMP-1 inhibitor -1 and PLCg1 inh -4.
Screening CC(=O)Oc1ccc(C(=O)Nc2cccc(C(=O)c3ccc(C)c(C)c3)c2)cc1 returned PLC-beta3 inh 9, PvdQ acylase 6, PLCg1 inh 15*, PLCgamma1 ctr -2 and PLCb3 confirm -2.
Screening COc1ccc(S(=O)(=O)N2CCOCC2)cc1C(=O)NC1CCCCCC1 returned PLC-beta3 inh 2, PvdQ acylase -6, PLCg1 inh 12*, PLCgamma1 ctr -5 and PLCb3 confirm 0.
Screening C[n+]1cc(C(O)(c2ccccc2)c2ccccc2)n2ccccc21 returned PLC-beta3 inh 2 and PLCg1 inh -1.

Source: PubChem
